Arr AP2 block – inhibitors of human beta-arrestin and AP2 interaction. actives 0.31% (n = 340,000). FITC-arrestin peptide / GST-AP2 beads, flow cytometry; AP2 beta2 appendage carries R879A mutation. inhibition, % at 10 µM;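 active means inhibition above a set limit, near 3 SD of compounds lacking own fluorescence, cut at about 54% in these data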
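System: GST-AP2 R879A glutathione beads; medium: PBS, Tween 20 0.05%, BSA 0.1%; reagent: fluorescein-tagged arrestin peptide at 50 nM final; schedule: pre-incubation 12 min, peptide binding 1 h, room temperature; detection: flow cytometry, FL1 (488/535 nm); read-out: inhibition as reduced fluorescein signal on beads, percent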
Neddylation inh – inhibitors of human cullin neddylation. actives 0.58% (n = 360,000). P61081+Q13564. TR-FRET cullin neddylation, biochemical. AID 651699. inhibition, % at 25 µM; in the data active means inhibition above about 36%
DSG3 Ab inh – inhibitors of pemphigus antibody binding to human desmoglein-3; actives 0.48% (n = 310,000); P32926; DSG3-coupled beads, scFv-anti-DSG3-GFP binding, flow cytometry; active compounds read low; binding (percent of control), % at 10 µM;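 active means binding more than 3 SD below its plate's average and above zero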;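 further: hits lower antibody fragment binding to DSG3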
Target sequence (P32926 whole entry, looked up, the tested form may be a part): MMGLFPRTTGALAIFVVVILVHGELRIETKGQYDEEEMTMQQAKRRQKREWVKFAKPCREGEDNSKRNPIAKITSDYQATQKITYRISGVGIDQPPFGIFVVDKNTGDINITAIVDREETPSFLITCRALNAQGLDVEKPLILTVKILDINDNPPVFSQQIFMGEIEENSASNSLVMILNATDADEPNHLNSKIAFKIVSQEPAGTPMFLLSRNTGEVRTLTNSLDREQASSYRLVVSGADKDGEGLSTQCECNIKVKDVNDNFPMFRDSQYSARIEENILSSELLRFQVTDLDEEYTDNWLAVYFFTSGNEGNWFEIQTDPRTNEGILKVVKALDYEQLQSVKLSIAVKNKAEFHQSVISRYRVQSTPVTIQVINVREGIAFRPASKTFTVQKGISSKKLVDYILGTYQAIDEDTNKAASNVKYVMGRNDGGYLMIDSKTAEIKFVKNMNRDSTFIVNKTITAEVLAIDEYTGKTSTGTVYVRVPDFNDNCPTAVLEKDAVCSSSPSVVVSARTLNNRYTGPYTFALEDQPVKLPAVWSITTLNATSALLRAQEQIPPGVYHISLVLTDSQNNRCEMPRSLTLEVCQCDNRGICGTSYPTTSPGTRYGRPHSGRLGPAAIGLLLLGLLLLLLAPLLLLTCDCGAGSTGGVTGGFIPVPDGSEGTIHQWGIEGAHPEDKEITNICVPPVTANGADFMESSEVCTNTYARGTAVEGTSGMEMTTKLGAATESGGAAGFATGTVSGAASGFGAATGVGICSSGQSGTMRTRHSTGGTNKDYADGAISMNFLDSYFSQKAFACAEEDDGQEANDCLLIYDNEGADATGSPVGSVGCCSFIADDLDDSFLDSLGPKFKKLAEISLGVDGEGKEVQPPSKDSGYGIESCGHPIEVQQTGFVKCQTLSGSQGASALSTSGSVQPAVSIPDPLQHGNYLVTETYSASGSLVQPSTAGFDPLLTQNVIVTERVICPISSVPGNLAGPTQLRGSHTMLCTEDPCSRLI
Efflux pump mplx – inhibitors of Candida antifungal efflux pumps expressed in yeast; AID 485275; inhibition, % at 10 µM; S. cerevisiae Candida pump triplex, Nile Red efflux; actives 0.44% (n = 330,000);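 active means plate passing quality check with inhibition over a set limit, or well fluorescence over plate mean plus 4 SD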;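 further: Nile Red retained in pooled yeast measured as flow cytometry median fluorescence; higher means more Nile Red kept so more efflux inhibition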
Cmpd fluor yeast – compound fluorescence in yeast efflux pump counter-screen. shares compounds with Efflux pump mplx. S. cerevisiae AD/pABC3, flow cytometry. fluorescence ratio to DMSO, % at 10 µM. actives 4% (n = 1,700);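 active means fluorescence ratio to DMSO above its plate's cutoff, the plate mean ratio plus 5 SD, cut at about 210% in these data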;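 further: unstained yeast with no Nile Red so the signal is compound autofluorescence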
Mdr1 pump inh – blocks the Candida albicans Mdr1 efflux pump in yeast; shares compounds with Efflux pump mplx; S. cerevisiae AD/CaMDR1, Nile Red efflux, flow cytometry; inhibition, % at 10 µM; actives 1% (n = 1,700); AID 588518; in the data active means inhibition above about 26%;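 further: higher means more Nile Red retained so more efflux inhibition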
CaCdr2 efflux inh – blocks the Candida albicans Cdr2 efflux pump in yeast | shares compounds with Efflux pump mplx | AID 588520 | S. cerevisiae AD/CaCDR2, Nile Red retention, flow cytometry | Nile Red retention ratio vs DMSO, % at 10 µM | actives 4% (n = 1,700); in the data active means Nile Red retention ratio vs DMSO above about 190%;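 further: higher ratio means more blocking of Cdr2 efflux of the dye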
Cdr1 pump inh – Candida Cdr1 efflux pump inhibition; S. cerevisiae AD/CaCDR1, Nile Red efflux, flow cytometry; inhibition, % at 10 µM; shares compounds with Efflux pump mplx; actives 1% (n = 1,700); AID 588522;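 active means inhibition above the screen-wide mean plus twice its standard deviation, cut at about 32% in these data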
Of the large screens only hits and unclear results are named; the others gave an inactive call (follow-up assays come after a bar, where shown). This is a sample that favours compounds with a hit; in the whole collection about 1.7% have one here.

COc1ccc(CNS(=O)(=O)c2ccc3c(c2)CCN3C(=O)C2CCC2)cc1	none
COc1ccc(S(=O)(=O)N2CCOCC2)cc1NC(=O)/C=C/c1ccc(F)cc1	none (no result: Efflux pump mplx)
COc1ccc(-c2noc(CCCC(=O)NC3CCCCC3)n2)cc1OC	none (no result: DSG3 Ab inh)
CCOc1ccc(OCC(=O)N(C)c2c(N)n(Cc3ccccc3)c(=O)[nH]c2=O)cc1	none
Cc1cc(C)cc(OCC(=O)OCC(=O)N(CC(C)C)c2c(N)n(Cc3ccccc3)c(=O)[nH]c2=O)c1	none
Cc1cccc(NC(=O)/C(C#N)=C/c2cn(CC(=O)NCc3ccco3)c3ccccc23)c1C	Efflux pump mplx 11.1 (not shown: Neddylation inh) | Cmpd fluor yeast inactive | Mdr1 pump inh inactive | CaCdr2 efflux inh inactive | Cdr1 pump inh inactive
O=C(NCc1ccc(/C=N\NC(=O)C(=O)Nc2ccccc2Br)o1)C(=O)Nc1ccccc1	Efflux pump mplx 0.7 | Cmpd fluor yeast inactive | Mdr1 pump inh inactive | CaCdr2 efflux inh inactive | Cdr1 pump inh inactive
Cc1ccccc1NC(=O)c1ccccc1NC(=O)c1ccco1	none
CN1CCN(C(=O)/C(=C\c2cccs2)NC(=O)c2ccco2)CC1	Efflux pump mplx 9.7 | Cmpd fluor yeast inactive | Mdr1 pump inh inactive | CaCdr2 efflux inh inactive | Cdr1 pump inh inactive
CN(C)S(=O)(=O)Nc1ccc(NS(=O)(=O)N(C)C)c(S(=O)(=O)c2ccccc2)c1	Efflux pump mplx 0.7 (no result: DSG3 Ab inh) | Cmpd fluor yeast inactive | Mdr1 pump inh inactive | CaCdr2 efflux inh inactive | Cdr1 pump inh inactive
O=C(NC1CCCc2ccccc21)c1cncc(Br)c1 (centres undefined)	Efflux pump mplx 3.4 (no result: DSG3 Ab inh) | Cmpd fluor yeast inactive | Mdr1 pump inh inactive | CaCdr2 efflux inh inactive | Cdr1 pump inh inactive
CCOC(=O)c1ccccc1NC(=O)C1CC(=O)N(C2CCCCC2)C1 (centres undefined)	Efflux pump mplx 6.2 | Cmpd fluor yeast inactive | Mdr1 pump inh inactive | CaCdr2 efflux inh inactive | Cdr1 pump inh inactive
CCN(CC(=O)Nc1c(F)cccc1F)C(=O)Cn1[nH]c(=O)c2ccccc2c1=O	none
CCC(C)n1cnc2c(c1=O)c1nc3ccccc3nc1n2Cc1ccc(OC)cc1 (centres undefined)	Efflux pump mplx 70 | Cmpd fluor yeast inactive | Mdr1 pump inh inactive | CaCdr2 efflux inh inactive | Cdr1 pump inh inactive
Cc1n[nH]c(C)c1S(=O)(=O)N1CCc2ccccc21	none (no result: DSG3 Ab inh)
O=[N+]([O-])c1ccc(Oc2cccc3cccnc23)c([N+](=O)[O-])c1	Efflux pump mplx 0.9 | Cmpd fluor yeast inactive | Mdr1 pump inh inactive | CaCdr2 efflux inh inactive | Cdr1 pump inh inactive
O=C(c1cc(-c2ccccc2Cl)nc2ccc(Br)cc12)N1CCN(c2ccccn2)CC1	Efflux pump mplx 5.3 | Cmpd fluor yeast inactive | Mdr1 pump inh inactive | CaCdr2 efflux inh inactive | Cdr1 pump inh inactive
O=C1/C(=C\c2ccco2)CCC/C1=C\c1ccco1	Efflux pump mplx 60 | Cmpd fluor yeast inactive | Mdr1 pump inh inactive | CaCdr2 efflux inh inactive | Cdr1 pump inh inactive
Nc1nc(SCC(=O)c2ccc(Cl)cc2)c2ncn(C3OC(CO)C(O)C3O)c2n1 (centres undefined)	none (no result: Efflux pump mplx)
Cc1nn(CC(=O)NC(C)C)c(C)c1[N+](=O)[O-]	none
Cc1ccc(N(C(=O)c2ccco2)C(C(=O)NC2CCCC2)c2cccnc2)cc1 (centres undefined)	none
COc1ccccc1-c1sc2cc3c(cc2c1-c1ccc(OCCN2CCOCC2)cc1)OCO3	none | Cmpd fluor yeast inactive | Mdr1 pump inh inactive | CaCdr2 efflux inh inactive | Cdr1 pump inh inactive
O=C(/C=C/c1ccc2c(c1)OCO2)NCCCN1CCOCC1	Efflux pump mplx 11 | Cmpd fluor yeast inactive | Mdr1 pump inh inactive | CaCdr2 efflux inh inactive | Cdr1 pump inh inactive
Cc1c(C(=O)N2CC(C)OC(C)C2)[nH]c2ccc(Br)cc12 (centres undefined)	none
CCOC(=O)C1CCCN(C(=O)Nc2cccc(Cl)c2)C1 (centres undefined)	none
Cc1ccc(O)c(C(=O)c2cnc3c(c2)CN(CCC(C)C)C(=O)N3)c1	DSG3 Ab inh inconclusive, Efflux pump mplx 0.6 | Cmpd fluor yeast inactive | Mdr1 pump inh inactive | CaCdr2 efflux inh inactive | Cdr1 pump inh inactive
COc1cc(NC(=S)N2CCN(C)CC2)cc(OC)c1	none
CCOc1ccc(OCCCC(=O)Nc2cc(S(=O)(=O)N3CCOCC3)ccc2N2CCOCC2)cc1	none (no result: Efflux pump mplx)
Fc1cccc(F)c1-c1nc(-c2ccncc2)no1	none
CN1OC[C@@H]2CN(C(=O)C(C)(C)C)[C@H](c3cccc(-c4ccccc4)c3)C[C@@H]21	none (no result: Efflux pump mplx)
O=C(Nc1ccc(N2CCOCC2)cc1)C1CC(=O)N(c2ccccc2)C1 (centres undefined)	none
O=C1C(c2ccccc2)=NCCN1C(c1ccc(F)cc1)c1nc2ccccc2[nH]1 (centres undefined)	none (no result: Arr AP2 block, DSG3 Ab inh, Efflux pump mplx)
CN(CC(=O)Nc1ccccc1C(F)(F)F)C(=O)c1cc2c(s1)CCCCC2	none
Cc1cc(C)c(S(=O)(=O)N2CCc3ccccc32)c(C)c1	Efflux pump mplx 0.9 | Cmpd fluor yeast inactive | Mdr1 pump inh inactive | CaCdr2 efflux inh inactive | Cdr1 pump inh inactive
CC(=O)Nc1cccc(NC(=O)c2cc(-c3cccnc3)nc3ccc(Cl)cc23)c1	Efflux pump mplx 1.4 | Cmpd fluor yeast inactive | Mdr1 pump inh inactive | CaCdr2 efflux inh inactive | Cdr1 pump inh inactive
CC1CCc2c(sc3nc(C(C)(C)C)nc(N4CCN(C(=O)CCl)CC4)c23)C1 (centres undefined)	Efflux pump mplx 0.6 | Cmpd fluor yeast inactive | Mdr1 pump inh inactive | CaCdr2 efflux inh inactive | Cdr1 pump inh inactive
Cc1ccc(Cl)cc1NC(=S)N1CCC(c2ccccc2)C1 (centres undefined)	none
O=c1oc2ccccc2c(N2CCCCC2)c1[N+](=O)[O-]	Efflux pump mplx 1.2 | Cmpd fluor yeast inactive | Mdr1 pump inh inactive | CaCdr2 efflux inh inactive | Cdr1 pump inh inactive
CSc1ccccc1NC(=O)Nc1cccc2ccccc12	none
Cc1ncc(C(=O)O)c(C(=O)O)c1N	Neddylation inh 40, Efflux pump mplx 5.5 | Cmpd fluor yeast inactive | Mdr1 pump inh inactive | CaCdr2 efflux inh inactive | Cdr1 pump inh inactive
COc1ccc(/C=N/NC(=O)c2ccn[nH]2)cc1Cn1nc(C)c([N+](=O)[O-])c1C	none
CCOc1ccc(-c2c(C(=O)N/N=C(\C)c3ccco3)nnn2-c2nonc2N)cc1	none
COc1ccccc1CNS(=O)(=O)CCNCCc1ccccc1	none (no result: Efflux pump mplx)
CCC1(C(=O)c2ccc(Cl)cc2)C2c3ccccc3OC(=O)C21C(=O)Nc1ccccc1 (centres undefined)	Efflux pump mplx 1.8 (no result: DSG3 Ab inh) | Cmpd fluor yeast inactive | Mdr1 pump inh inactive | CaCdr2 efflux inh inactive | Cdr1 pump inh inactive
COc1cc2nc(Nc3ccc(C)c(C)c3)nc(N)c2cc1OC	none
O=C(N/C(=C\c1cccs1)C(=O)N1CCOCC1)c1ccco1	none
